Measured values: ChEMBL document CHEMBL4028907, “Semisynthesis and Biological Evaluation of Xanthone Amphiphilics as Selective, Highly Potent Antifungal Agents to Combat Fungal Resistance” (J Med Chem, 2017)
Values after ≈ are worked out from the molar mass of the structure shown.

What was measured:
Candida albicans [1] = experiment: Antifungal activity against Candida albicans ATCC 10231 after 24 hrs by two fold serial dilution method; assay type: functional; conditions: ATCC 10231, 24 h
Method in brief: (§1)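 Candida grown on Sabouraud dextrose agar at 35 °C for 24 h, adjusted to ~5×10^3 CFU/mL. Two-fold dilutions from 100 to 0.78 μg/mL in Sabouraud dextrose broth, incubated at 35 °C for 24 h. MIC is the lowest concentration inhibiting growth by eye and by OD600. CLSI-based with minor modifications.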

Candida albicans [2] = experiment: Antifungal activity against drug resistant Candida albicans DF2672R after 24 hrs by two fold serial dilution method; assay type: functional; method in brief: as §1
[3] = Selectivity index, ratio of HC50 for New Zealand white rabbit RBC to MIC for Candida albicans ATCC 10231
[4] = Dissociation constant, pKa of compound; assay type: physicochemical
Candida albicans [5] = experiment: Antifungal activity against Candida albicans DF1976R after 24 hrs by two fold serial dilution method; assay type: functional; method in brief: as §1
Candida albicans [6] = experiment: Antifungal activity against Candida albicans ATCC90028 after 24 hrs by two fold serial dilution method; assay type: functional; conditions: ATCC90028, 24 h; method in brief: as §1
Candida albicans [7] = experiment: Antifungal activity against Candida albicans ATCC24433 after 24 hrs by two fold serial dilution method; assay type: functional; conditions: ATCC24433, 24 h; method in brief: as §1
Candida albicans [8] = experiment: Antifungal activity against Candida albicans ATCC11651 after 24 hrs by two fold serial dilution method; assay type: functional; conditions: ATCC11651, 24 h; method in brief: as §1
Staphylococcus aureus [9] = experiment: Antibacterial activity against Staphylococcus aureus DM4001R by two fold serial dilution method; assay type: functional
Method in brief: (§2)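 Broth microdilution (CLSI, minor modifications) in Sabouraud dextrose, Mueller−Hinton or RPMI 1640 broth; two-fold serial dilutions of compound from stock to final 100 to 0.78 μg/mL. MIC taken as lowest concentration giving no visible growth.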

Bacillus cereus = experiment: Antibacterial activity against Bacillus cereus ATCC11778 by two fold serial dilution method; assay type: functional; method in brief: as §2
Klebsiella pneumoniae = experiment: Antibacterial activity against Klebsiella pneumoniae DM4299 by two fold serial dilution method; assay type: functional; method in brief: as §2
Pseudomonas aeruginosa = experiment: Antibacterial activity against Pseudomonas aeruginosa DM23155 by two fold serial dilution method; assay type: functional; method in brief: as §2
Staphylococcus aureus [10] = experiment: Antibacterial activity against methicillin resistant Staphylococcus aureus DM21455 by two fold serial dilution method; assay type: functional
Method in brief: (§3)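 Broth microdilution per CLSI guidelines with minor modifications, run in Mueller−Hinton broth; MIC is the lowest concentration giving no visible growth.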

Staphylococcus aureus [11] = experiment: Antibacterial activity against methicillin resistant Staphylococcus aureus DM9808R by two fold serial dilution method; assay type: functional; method in brief: as §3

For `COc1c(O)cc2oc3cc(O)c(CC=C(C)C)c(O)c3c(=O)c2c1CC=C(C)C` [MANGOSTIN], the MIC (Candida albicans [1]) was greater than 50 µg/mL, the MIC (Candida albicans [2]) was greater than 50 µg/mL and the Selectivity Index [3] was less than 0.2.
`COc1c(OCC(=O)N[C@@H](CCCNC(=N)N)C(N)=O)cc2oc3cc(OCC(=O)N[C@@H](CCCNC(=N)N)C(N)=O)c(CC=C(C)C)c(O)c3c(=O)c2c1CC=C(C)C` showed an MIC (Candida albicans [1]) of 6.25 µg/mL (≈ 7.47 µM), an MIC (Candida albicans [2]) of 6.25 µg/mL (≈ 7.47 µM) and a Selectivity Index [3] of 20.5.
For `CC[C@@H]([C@H](C)O)n1ncn(-c2ccc(N3CCN(c4ccc(OC[C@@H]5CO[C@@](Cn6cncn6)(c6ccc(F)cc6F)C5)cc4)CC3)cc2)c1=O` [POSACONAZOLE], the MIC (Candida albicans [2]) was 12.5 µg/mL (≈ 17.8 µM).
For `COc1c(OCC(O)CN2CCNCC2)cc2oc3cc(OCC(O)CN4CCNCC4)c(CC=C(C)C)c(O)c3c(=O)c2c1CC=C(C)C` (stereo not drawn), the MIC (Candida albicans [1]) was 12.5 µg/mL (≈ 18 µM), the MIC (Candida albicans [2]) was 12.5 µg/mL (≈ 18 µM) and the Selectivity Index [3] was 2.6. For the same molecule, the pKa [4] was 9.55.
Molecule `COc1c(OCC(O)CNCCN)cc2oc3cc(OCC(O)CNCCN)c(CC=C(C)C)c(O)c3c(=O)c2c1CC=C(C)C` (stereo not drawn) has an MIC (Candida albicans [1]) of 6.25 µg/mL (≈ 9.72 µM), an MIC (Candida albicans [2]) of 12.5 µg/mL (≈ 19.4 µM) and a Selectivity Index [3] of 2.4 to 4.8.
With `CN(C/C=C/C#CC(C)(C)C)Cc1cccc2ccccc12` [TERBINAFINE] the MIC (Candida albicans [2]) was 3.13 µg/mL (≈ 10.7 µM).
With `CCCCN(C)CC(O)COc1cc2oc3cc(OCC(O)CN(C)CCCC)c(OC)c(CC=C(C)C)c3c(=O)c2c(O)c1CC=C(C)C` (stereo not drawn) the MIC (Candida albicans [1]) was 3.13 µg/mL (≈ 4.49 µM), the MIC (Candida albicans [2]) was 3.13 µg/mL (≈ 4.49 µM) and the Selectivity Index [3] was 15.5. For the same molecule, the MIC (Candida albicans [5]) was 3.13 µg/mL (≈ 4.49 µM), the MIC (Candida albicans [6]) was 3.13 µg/mL (≈ 4.49 µM) and the MIC (Candida albicans [7]) was 6.25 µg/mL (≈ 8.97 µM). The MIC (Candida albicans [8]) was 6.25 µg/mL (≈ 8.97 µM).
In the case of `COc1c(OCC(O)CNCCNC(=N)N)cc2oc3cc(OCC(O)CNC(=N)N)c(CC=C(C)C)c(O)c3c(=O)c2c1CC=C(C)C` (stereo not drawn), the MIC (Candida albicans [1]) is reported as 6.25 µg/mL (≈ 9.14 µM), the MIC (Candida albicans [2]) is reported as 6.25 µg/mL (≈ 9.14 µM) and the Selectivity Index [3] is reported as 8.6.
`CCC(C)n1ncn(-c2ccc(N3CCN(c4ccc(OCC5COC(Cn6cncn6)(c6ccc(Cl)cc6Cl)O5)cc4)CC3)cc2)c1=O` (stereo not drawn) [ITRACONAZOLE] gave an MIC (Candida albicans [2]) of 6.25 µg/mL (≈ 8.86 µM).
`CCCN(CCC)CC(O)COc1cc2oc3cc(OCC(O)CN(CCC)CCC)c(OC)c(CC=C(C)C)c3c(=O)c2c(O)c1CC=C(C)C` (stereo not drawn) gave an MIC (Candida albicans [1]) of 3.13 µg/mL (≈ 4.32 µM), an MIC (Candida albicans [2]) of 3.13 µg/mL (≈ 4.32 µM) and a Selectivity Index [3] greater than 128. For the same molecule, the MIC (Staphylococcus aureus [9]) was 6.25 to 12.5 µg/mL (≈ 8.62 to 17.2 µM), the MIC (Bacillus cereus) was 6.25 to 12.5 µg/mL (≈ 8.62 to 17.2 µM) and the MIC (Klebsiella pneumoniae) was greater than 50 µg/mL. It also gave an MIC (Pseudomonas aeruginosa) greater than 50 µg/mL, an MIC (Candida albicans [5]) of 6.25 µg/mL (≈ 8.62 µM) and an MIC (Candida albicans [6]) of 6.25 µg/mL (≈ 8.62 µM). The MIC (Candida albicans [7]) was 6.25 µg/mL (≈ 8.62 µM), the MIC (Candida albicans [8]) was 6.25 µg/mL (≈ 8.62 µM) and the MIC (Staphylococcus aureus [10]) was 6.25 to 12.5 µg/mL (≈ 8.62 to 17.2 µM). It also gave an MIC (Staphylococcus aureus [11]) of 6.25 to 12.5 µg/mL (≈ 8.62 to 17.2 µM).
`COc1c(OCC(O)Cn2ccnc2)cc2oc3cc(OCC(O)Cn4ccnc4)c(CC=C(C)C)c(O)c3c(=O)c2c1CC=C(C)C` (stereo not drawn) gave an MIC (Candida albicans [1]) of 12.5 µg/mL (≈ 19 µM), an MIC (Candida albicans [2]) of 12.5 µg/mL (≈ 19 µM) and a Selectivity Index [3] greater than 32.
Molecule `CCCCCCNCC(O)COc1cc2oc3cc(OCC(O)CNCCCCCC)c(OC)c(CC=C(C)C)c3c(=O)c2c(O)c1CC=C(C)C` (stereo not drawn) has an MIC (Candida albicans [1]) of 12.5 µg/mL (≈ 17.2 µM), an MIC (Candida albicans [2]) of 12.5 µg/mL (≈ 17.2 µM) and a Selectivity Index [3] of 27.5.
In the case of `COc1c(OCC(O)CN(C)Cc2ccccc2)cc2oc3cc(OCC(O)CN(C)Cc4ccccc4)c(CC=C(C)C)c(O)c3c(=O)c2c1CC=C(C)C` (stereo not drawn), the MIC (Candida albicans [1]) is reported as 12.5 µg/mL (≈ 16.3 µM), the MIC (Candida albicans [2]) is reported as 6.25 µg/mL (≈ 8.17 µM) and the Selectivity Index [3] is reported as greater than 32.
In the case of `COc1c(OCC(O)CN2CCCC2)cc2oc3cc(OCC(O)CN4CCCC4)c(CC=C(C)C)c(O)c3c(=O)c2c1CC=C(C)C` (stereo not drawn), the MIC (Candida albicans [1]) is reported as 6.25 µg/mL (≈ 9.4 µM), the MIC (Candida albicans [2]) is reported as 6.25 µg/mL (≈ 9.4 µM) and the Selectivity Index [3] is reported as 4.2. The pKa [4] was 11.3.
Molecule `COc1c(OCC(=O)N[C@@H](CCCNC(=N)N)C(=O)OC(C)(C)C)cc2oc3cc(OCC(=O)N[C@@H](CCCNC(=N)N)C(=O)OC(C)(C)C)c(CC=C(C)C)c(O)c3c(=O)c2c1CC=C(C)C` has an MIC (Candida albicans [1]) of 12.5 µg/mL (≈ 13.1 µM), an MIC (Candida albicans [2]) of 6.25 µg/mL (≈ 6.57 µM) and a Selectivity Index [3] of 6.3 to 12.6.
Molecule `COc1c(OCC(O)CNCCNCCN)cc2oc3cc(OCC(O)CNCCNCCN)c(CC=C(C)C)c(O)c3c(=O)c2c1CC=C(C)C` (stereo not drawn) has an MIC (Candida albicans [1]) of 6.25 µg/mL (≈ 8.57 µM), an MIC (Candida albicans [2]) of 12.5 µg/mL (≈ 17.1 µM) and a Selectivity Index [3] of 13.2 to 26.4.
Work on `COC(=O)[C@H](CCCNC(=N)N)NC(=O)[C@H](CCCNC(=N)N)NC(=O)COc1cc2oc3cc(OCC(=O)N[C@@H](CCCNC(=N)N)C(=O)N[C@@H](CCCNC(=N)N)C(=O)OC)c(OC)c(CC=C(C)C)c3c(=O)c2c(O)c1CC=C(C)C` yielded an MIC (Candida albicans [1]) of 6.25 µg/mL (≈ 5.3 µM), an MIC (Candida albicans [2]) of 12.5 µg/mL (≈ 10.6 µM) and a Selectivity Index [3] of 22.2 to 44.4.
Molecule `CCCCCCCCNCC(O)COc1cc2oc3cc(OCC(O)CNCCCCCCCC)c(OC)c(CC=C(C)C)c3c(=O)c2c(O)c1CC=C(C)C` (stereo not drawn) has an MIC (Candida albicans [1]) greater than 50 µg/mL and an MIC (Candida albicans [2]) greater than 50 µg/mL.
